Source: ChEMBL document CHEMBL1122025, “Catechol O-methyltransferase. 11. Inactivation by 5-hydroxy-3-mercapto-4-methoxybenzoic acid” (1982)

Experiments:
Rattus norvegicus [1] = species: Rattus norvegicus; test: Effect of dialysis on inhibitory potency when COMT is pre-incubated in the absence of dithiothreitol (DTT) (after dialysis(+DTT))
[2] = molecular target: T1, Catechol O-methyltransferase (Rattus norvegicus) (UniProt P22734); test: Inhibition constant against Catechol O-methyltransferase from rat liver in the absence of dithiothreitol (DTT)
T1 sequence (whole entry): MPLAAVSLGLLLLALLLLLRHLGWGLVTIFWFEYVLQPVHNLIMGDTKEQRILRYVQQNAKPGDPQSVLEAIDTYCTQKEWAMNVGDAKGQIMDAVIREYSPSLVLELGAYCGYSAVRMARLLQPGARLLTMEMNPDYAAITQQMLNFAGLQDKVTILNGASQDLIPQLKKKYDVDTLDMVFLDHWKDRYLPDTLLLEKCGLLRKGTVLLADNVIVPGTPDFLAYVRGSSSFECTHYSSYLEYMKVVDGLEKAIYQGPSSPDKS

Rattus norvegicus [3] = species: Rattus norvegicus; test: Effect of dialysis on inhibitory potency when COMT is pre-incubated in the absence of dithiothreitol (DTT) (after dialysis (-DTT)); type: functional
[4] = molecular target: T1, Catechol O-methyltransferase (Rattus norvegicus); test: Inhibition of Catechol O-methyltransferase from rat liver at time zero with […] of the enzyme after pre-incubation for 30 min (in presence of DTT)
[5] = molecular target: T1, Catechol O-methyltransferase (Rattus norvegicus); test: Inhibition constant against Catechol O-methyltransferase from rat liver in the presence of 4 mM of dithiothreitol (DTT)
Rattus norvegicus [6] = species: Rattus norvegicus; test: Effect of dialysis on inhibitory potency when COMT is pre-incubated with dithiothreitol (DTT) (before dialysis); type: functional
Procedure, shortened: (§1)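 Rat liver COMT (male Sprague-Dawley, partially purified, DTT-reactivated before use) preincubated 30 min at 37 °C in 0.2 M phosphate buffer pH 7.6 with 1 mM inhibitor, with or without 8.0 mM DTT. Activity was then assayed directly or after dialysis against 0.2 M phosphate pH 7.6 containing 8.0 mM DTT. Result expressed as % activity remaining.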

Rattus norvegicus [7] = species: Rattus norvegicus; test: Effect of dialysis on inhibitory potency when COMT is pre-incubated with dithiothreitol (+DTT) (after dialysis); type: functional
Procedure, shortened: as §1

Rattus norvegicus [8] = species: Rattus norvegicus; test: Effect of dialysis on inhibitory potency when COMT is pre-incubated in the absence of dithiothreitol (DTT) (before dialysis); type: functional
Procedure, shortened: as §1

[9] = molecular target: T1, Catechol O-methyltransferase (Rattus norvegicus); test: Inhibition of Catechol O-methyltransferase from rat liver at time zero with no further inactivation of the enzyme after pre-incubation for 30 min (in absence of DTT)

Question: Which results are given for `COc1c(O)cc(C(=O)O)cc1S`?
Answer: Activity remaining (Rattus norvegicus [1]): 76%; Kii [2]: 30.2 µM; Kis [2]: 59.9 µM; Activity remaining (Rattus norvegicus [3]): 1%; inhibition [4]: 39%; Kii [5]: 743 µM; Kis [5]: 1140 µM; Activity remaining (Rattus norvegicus [6]): 70%; Activity remaining (Rattus norvegicus [7]): 87%; Activity remaining (Rattus norvegicus [8]): 7%; inhibition [9]: 91%
